Test results reported in ChEMBL document CHEMBL4715824, “Chemical Proteomic Characterization of a Covalent KRASG12C Inhibitor” (ACS Med Chem Lett, 2018).

Assays:
[1] = target: T1, Synaptic vesicle membrane protein VAT-1 homolog (Homo sapiens, UniProt Q99536); assay: (§1) Covalent binding affinity to VAT1 at Cys residue in human NCI-H358 cells assessed as reduction of log2 H/L ratio for tryptic peptide […] incubated for 4 hrs followed by cell lysis and subsequently labelled with light thiol probe N-((S)-18-iodo-11-isopropyl-10,13,17-trioxo-3,6-dioxa-9,12,16-triazaoctadecyl)-6-((4R,5S)-5-methyl-2-oxoimidazolidin-4-yl)hexanamide and heavy thiol probe 4 for 1 hr under dark conditions followed by tryptic digestion for overnight and measured by discovery ABPP based nano LC-MS/MS analysis
T1 sequence (Q99536 whole entry): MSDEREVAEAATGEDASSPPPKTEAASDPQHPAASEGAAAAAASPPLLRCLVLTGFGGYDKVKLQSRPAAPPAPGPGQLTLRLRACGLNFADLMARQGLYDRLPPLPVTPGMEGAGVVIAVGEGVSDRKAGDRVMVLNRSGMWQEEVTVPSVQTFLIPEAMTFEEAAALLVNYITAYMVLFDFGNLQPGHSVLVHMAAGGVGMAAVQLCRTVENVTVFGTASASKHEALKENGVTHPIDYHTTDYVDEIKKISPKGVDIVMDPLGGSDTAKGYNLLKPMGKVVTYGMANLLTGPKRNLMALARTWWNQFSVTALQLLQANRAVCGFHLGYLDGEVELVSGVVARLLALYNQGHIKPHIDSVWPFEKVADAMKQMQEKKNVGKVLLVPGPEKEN
In short: (§2)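 H358 cells were treated 4 h with DMSO, 0.08, 0.4, 2 or 10 μM, each paired with DMSO control cells, in biological duplicate. After lysis and denaturation, treated lysate took heavy thiol probe and control lysate took light probe. Lysates were combined equally, and probe-labelled tryptic peptides were streptavidin-enriched. Peptides were run twice by 180 min data-dependent nano LC-MS/MS. Hits needed log2 H/L below −0.776 (3σ) plus a dose-dependent decrease.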

Reticulon-4 = target: T2, Reticulon-4 (Homo sapiens, UniProt Q9NQC3); assay: as §1, with “RTN4” for “VAT1”, “Cys1101” for “Cys”; in short: as §2
T2 sequence (Q9NQC3 whole entry): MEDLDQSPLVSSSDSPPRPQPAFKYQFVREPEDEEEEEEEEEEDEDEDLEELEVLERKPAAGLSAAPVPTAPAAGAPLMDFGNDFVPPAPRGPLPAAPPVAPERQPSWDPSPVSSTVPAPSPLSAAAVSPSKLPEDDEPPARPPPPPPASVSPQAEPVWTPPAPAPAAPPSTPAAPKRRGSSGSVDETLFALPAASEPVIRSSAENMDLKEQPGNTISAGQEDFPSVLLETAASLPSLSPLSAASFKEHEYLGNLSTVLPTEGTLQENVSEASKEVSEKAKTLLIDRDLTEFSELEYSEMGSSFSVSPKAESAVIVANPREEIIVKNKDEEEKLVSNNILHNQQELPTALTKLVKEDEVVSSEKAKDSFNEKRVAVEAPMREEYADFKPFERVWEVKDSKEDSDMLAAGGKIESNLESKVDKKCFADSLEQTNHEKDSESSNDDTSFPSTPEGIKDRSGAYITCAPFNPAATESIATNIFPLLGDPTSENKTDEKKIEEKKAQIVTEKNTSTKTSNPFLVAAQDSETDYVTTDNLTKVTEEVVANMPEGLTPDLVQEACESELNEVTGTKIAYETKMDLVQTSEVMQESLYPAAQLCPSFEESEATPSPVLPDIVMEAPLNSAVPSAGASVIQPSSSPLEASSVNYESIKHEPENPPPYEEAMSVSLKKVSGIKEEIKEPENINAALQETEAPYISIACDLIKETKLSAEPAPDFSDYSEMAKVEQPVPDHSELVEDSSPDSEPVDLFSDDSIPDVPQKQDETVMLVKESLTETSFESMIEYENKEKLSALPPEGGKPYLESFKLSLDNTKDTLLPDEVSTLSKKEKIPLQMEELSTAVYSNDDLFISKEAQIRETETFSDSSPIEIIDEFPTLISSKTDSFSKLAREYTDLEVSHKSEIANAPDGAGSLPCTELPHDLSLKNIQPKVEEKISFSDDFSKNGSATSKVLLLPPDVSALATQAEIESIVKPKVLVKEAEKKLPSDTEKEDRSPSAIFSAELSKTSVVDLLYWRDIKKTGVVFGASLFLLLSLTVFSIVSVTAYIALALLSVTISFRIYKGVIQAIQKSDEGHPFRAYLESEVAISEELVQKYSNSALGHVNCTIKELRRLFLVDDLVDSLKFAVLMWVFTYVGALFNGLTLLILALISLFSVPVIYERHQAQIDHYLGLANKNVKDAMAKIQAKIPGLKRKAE

[2] = target: T1, Synaptic vesicle membrane protein VAT-1 homolog; assay: as §1; in short: as §2; remark: listed apart in the source
[3] = test system: GTPase KRas (Homo sapiens), P01116 [G12C]; assay: (§3) Covalent binding affinity to KRAS G12C mutant at Cys12 residue in human NCI-H358 cells assessed as log2 H/L ratio at 10 uM pretreated for 3 hrs followed by N-(((6S,7R)-7-(4-chloro-3-fluorophenyl)-1,4-oxazepan-6-yl)methyl)-2-hydroxyacetamide treatment for 3 hrs by competitive TMT click chemistry pull-down experiment based LC-MS/MS analysis; type: cell-based; settings: time 6.0 hrs
In short: (§4)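 H358 cells were pretreated with DMSO (n = 3) or 10 μM compound for 3 h, then 2 μM alkyne probe was added for another 3 h. Cells were lysed, clicked onto azide-agarose resin, digested, TMT-labelled and pooled. The pool was fractionated by high-pH HPLC and each fraction run twice by 60 min low-pH nano LC-MS/MS. Readout was log2 compound/DMSO normalized reporter intensity, with a least-squares means test and FDR adjustment.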

Homo sapiens [4] = species: Homo sapiens; assay: Covalent inhibition of GDP bound His-tagged KRAS G12C/C51L/C80L/C118S mutant (1 to 169 residues) (unknown origin) expressed in Escherichia coli assessed as enzyme-compound adduct formation at Cys12 residue by measuring ratio of Kinact/Ki measured up to 20 mins by mass spectrometry analysis relative to ARS-853; settings: time min <=20
NCI-H358 = assay: Antiproliferative activity against human NCI-H358 cells harboring KRAS G12C mutant assessed as reduction in cell viability; type: functional, cell-based
[5] = target: T3, Reticulon-4 (Homo sapiens) (UniProt Q9NQC3); assay: as §3, with “RTN4” for “KRAS G12C mutant”, “Cys1101” for “Cys12”; type: cell-based; settings: time 6.0 hrs; in short: as §4
T3 sequence (whole entry): T2 sequence (Q9NQC3 whole entry)

Heme oxygenase 2 = target: T4, Heme oxygenase 2 (Homo sapiens, UniProt P30519); assay: as §1, with “HMOX2” for “VAT1”, “Cys282” for “Cys”; in short: as §2
T4 sequence (P30519 whole entry): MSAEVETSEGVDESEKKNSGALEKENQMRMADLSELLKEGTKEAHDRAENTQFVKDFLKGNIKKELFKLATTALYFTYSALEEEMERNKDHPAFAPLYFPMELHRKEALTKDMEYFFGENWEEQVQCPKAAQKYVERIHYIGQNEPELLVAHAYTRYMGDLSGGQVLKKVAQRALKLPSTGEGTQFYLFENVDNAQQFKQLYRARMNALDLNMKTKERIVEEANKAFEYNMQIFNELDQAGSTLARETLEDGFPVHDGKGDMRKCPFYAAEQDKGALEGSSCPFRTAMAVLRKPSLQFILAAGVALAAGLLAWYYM

[6] = target: T5, Retinaldehyde dehydrogenase 3 (Homo sapiens) (UniProt P47895); assay: as §3, with “ALDH1A3” for “KRAS G12C mutant”, “Cys52” for “Cys12”; type: cell-based; settings: time 6.0 hrs; in short: as §4
T5 sequence (whole entry): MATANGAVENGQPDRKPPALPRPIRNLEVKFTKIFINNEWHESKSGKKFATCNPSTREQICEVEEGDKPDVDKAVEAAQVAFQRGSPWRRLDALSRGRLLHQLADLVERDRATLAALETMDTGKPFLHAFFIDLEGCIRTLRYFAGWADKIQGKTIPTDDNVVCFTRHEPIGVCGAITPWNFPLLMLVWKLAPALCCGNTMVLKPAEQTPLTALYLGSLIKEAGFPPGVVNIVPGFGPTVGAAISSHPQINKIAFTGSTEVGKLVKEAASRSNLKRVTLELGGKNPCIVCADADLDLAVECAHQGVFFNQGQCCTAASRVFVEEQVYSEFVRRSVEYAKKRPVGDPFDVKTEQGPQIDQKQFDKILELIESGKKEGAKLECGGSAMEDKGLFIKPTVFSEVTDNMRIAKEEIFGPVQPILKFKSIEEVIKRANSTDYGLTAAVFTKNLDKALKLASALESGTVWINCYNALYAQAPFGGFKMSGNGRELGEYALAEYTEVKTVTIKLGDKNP

Quinone oxidoreductase = target: T6, Quinone oxidoreductase (Homo sapiens, UniProt Q08257); assay: as §1, with “CRYZ” for “VAT1”, “Cys45” for “Cys”; in short: as §2
T6 sequence (Q08257 whole entry): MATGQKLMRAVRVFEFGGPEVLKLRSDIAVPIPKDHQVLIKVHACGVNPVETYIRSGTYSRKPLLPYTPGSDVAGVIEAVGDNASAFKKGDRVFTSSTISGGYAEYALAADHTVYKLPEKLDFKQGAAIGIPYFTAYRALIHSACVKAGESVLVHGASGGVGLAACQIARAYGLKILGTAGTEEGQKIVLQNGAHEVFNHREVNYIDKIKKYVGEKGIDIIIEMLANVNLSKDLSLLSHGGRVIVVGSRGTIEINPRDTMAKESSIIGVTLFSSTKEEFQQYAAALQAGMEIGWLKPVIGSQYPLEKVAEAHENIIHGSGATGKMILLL

Homo sapiens [7] = species: Homo sapiens; assay: Covalent inhibition of GDP bound His-tagged KRAS G12C/C51L/C80L/C118S mutant (1 to 169 residues) (unknown origin) expressed in Escherichia coli assessed as enzyme-compound adduct formation at Cys12 residue by measuring ratio of Kinact/Ki measured up to 20 mins by mass spectrometry analysis; settings: time min <=20
In short: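 KRAS G12C was held fixed at 2 μM and incubated with varying compound concentrations. Fraction of covalent Cys12 adduct over time was measured by intact-protein LC-MS, and kinact/KI was calculated from these kinetic data.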

[8] = target: Fatty acid-binding protein 5 (Homo sapiens) (UniProt Q01469); assay: as §3, with “FABP5” for “KRAS G12C mutant”, “Cys67” for “Cys12”; type: cell-based; settings: time 6.0 hrs; in short: as §4

IC50 [1]: 4.48 µM
IC50 (Reticulon-4): 14.6 µM
IC50 [2]: 4.54 µM
Ratio [3]: -1.8
fold change (FC) (Homo sapiens [4]): 6
IC50 (NCI-H358): 0.64 µM
Ratio [5]: -0.4
IC50 (Heme oxygenase 2): 7.64 µM
Ratio [6]: -1.1
IC50 (Quinone oxidoreductase): 8.44 µM
Ratio (Homo sapiens [7]): 501 M⁻¹ s⁻¹
Ratio [8]: -1.3
Structure (SMILES): C=CC(=O)N1CCN(c2ncnc3c(F)c(-c4c(O)cccc4F)c(Cl)cc23)CC1
